Measured values reported in paper PMC8210293 (Experimental and Therapeutic Medicine, 2021).

What was measured:
Type in all cases: in vitro ADME
[1] = target: T1, recombinant human UGT1A1 (Homo sapiens, UniProt P22309); experiment: Inhibition of recombinant UGT1A1-catalyzed 4-MU glucuronidation
T1 sequence (P22309 26-533): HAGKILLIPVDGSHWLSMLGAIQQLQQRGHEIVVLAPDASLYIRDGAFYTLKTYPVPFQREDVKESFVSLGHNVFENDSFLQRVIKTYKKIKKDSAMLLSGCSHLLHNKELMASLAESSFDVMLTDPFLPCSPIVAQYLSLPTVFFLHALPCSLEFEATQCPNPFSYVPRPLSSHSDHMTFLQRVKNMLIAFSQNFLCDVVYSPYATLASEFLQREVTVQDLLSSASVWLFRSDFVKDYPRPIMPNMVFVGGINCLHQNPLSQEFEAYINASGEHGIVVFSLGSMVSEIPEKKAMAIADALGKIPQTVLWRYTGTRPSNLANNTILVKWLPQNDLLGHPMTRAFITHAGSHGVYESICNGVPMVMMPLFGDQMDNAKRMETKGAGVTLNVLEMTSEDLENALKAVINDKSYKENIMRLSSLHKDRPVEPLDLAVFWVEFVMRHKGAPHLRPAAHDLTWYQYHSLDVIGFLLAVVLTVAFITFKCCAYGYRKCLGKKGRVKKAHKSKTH
Summary of the method: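 Recombinant human UGT1A1 from baculovirus-infected insect cells (0.125 mg/ml), 30 µM 4-MU, 5 mM UDPGA, 5 mM MgCl2, 50 mM Tris-HCl pH 7.4, DMSO <0.5%. Preincubated 5 min at 37 °C, started with UDPGA, run 120 min, stopped with cold methanol plus internal standard. 4-MU-G measured by LC-MS/MS MRM. Remaining activity vs blank at 50 µM. […] Ki by model fitting. Type from Lineweaver-Burk/Dixon plots.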

[2] = target: T2, recombinant human UGT1A9 (Homo sapiens, UniProt O60656); experiment: Inhibition of recombinant UGT1A9-catalyzed 4-MU glucuronidation
T2 sequence (O60656 26-530): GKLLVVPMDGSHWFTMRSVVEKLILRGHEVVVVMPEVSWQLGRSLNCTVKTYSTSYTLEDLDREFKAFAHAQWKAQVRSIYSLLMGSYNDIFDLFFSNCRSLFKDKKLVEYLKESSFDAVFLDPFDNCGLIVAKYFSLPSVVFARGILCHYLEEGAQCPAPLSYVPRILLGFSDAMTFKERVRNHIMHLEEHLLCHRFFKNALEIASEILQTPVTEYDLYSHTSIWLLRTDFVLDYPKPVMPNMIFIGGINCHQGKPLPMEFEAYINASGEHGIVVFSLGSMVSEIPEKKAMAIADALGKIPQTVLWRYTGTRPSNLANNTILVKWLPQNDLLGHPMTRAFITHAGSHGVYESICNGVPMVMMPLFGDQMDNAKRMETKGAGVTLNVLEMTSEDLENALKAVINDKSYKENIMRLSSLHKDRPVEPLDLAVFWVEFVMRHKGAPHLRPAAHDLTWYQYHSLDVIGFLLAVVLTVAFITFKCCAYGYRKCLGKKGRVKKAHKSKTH
Summary of the method: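 UGT1A9 incubations used recombinant human enzyme from baculovirus-insect cells (0.05 mg/ml), 30 µM 4-MU, 5 mM UDPGA, 5 mM MgCl2, 50 mM Tris-HCl pH 7.4, DMSO <0.5%. Preincubated 5 min at 37 °C, UDPGA-started, run 30 min, stopped with cold methanol plus internal standard. 4-MU-G by LC-MS/MS MRM. Remaining activity vs blank at 50 µM. […] Ki and type from model fits and Lineweaver-Burk/Dixon plots.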

[3] = target: T3, recombinant human UGT1A3 (Homo sapiens, UniProt P35503); experiment: Inhibition of recombinant UGT1A3-catalyzed 4-MU glucuronidation; settings: for Ki: UGT1A3
T3 sequence (P35503 29-534): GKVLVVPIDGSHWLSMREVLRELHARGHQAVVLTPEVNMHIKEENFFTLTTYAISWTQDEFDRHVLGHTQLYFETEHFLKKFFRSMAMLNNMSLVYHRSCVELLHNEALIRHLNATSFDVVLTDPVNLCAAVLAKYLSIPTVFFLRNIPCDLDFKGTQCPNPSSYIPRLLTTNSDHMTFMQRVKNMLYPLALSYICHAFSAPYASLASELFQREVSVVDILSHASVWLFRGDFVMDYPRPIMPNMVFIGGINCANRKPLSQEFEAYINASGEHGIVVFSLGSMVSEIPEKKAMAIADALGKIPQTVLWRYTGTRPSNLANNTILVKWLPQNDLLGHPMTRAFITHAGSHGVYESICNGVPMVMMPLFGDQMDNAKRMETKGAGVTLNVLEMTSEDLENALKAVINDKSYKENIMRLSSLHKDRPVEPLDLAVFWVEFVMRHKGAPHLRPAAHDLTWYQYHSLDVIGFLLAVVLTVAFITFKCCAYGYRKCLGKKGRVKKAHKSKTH
Summary of the method: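 Insect-cell-expressed recombinant human UGT1A3 (0.05 mg/ml), 1,200 µM 4-MU, 5 mM UDPGA, 5 mM MgCl2, 50 mM Tris-HCl pH 7.4, DMSO <0.5%. Preincubated 5 min at 37 °C, UDPGA-initiated, run 120 min, quenched with cold methanol plus internal standard. 4-MU-G by LC-MS/MS MRM. Remaining activity vs blank at 50 µM. […] Ki from inhibition-model fits and Lineweaver-Burk/Dixon plots.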

[4] = target: T4, recombinant human UGT1A6 (Homo sapiens, UniProt P19224); experiment: Inhibition of recombinant UGT1A6-catalyzed 4-MU glucuronidation; settings: Dixon and Lineweaver-Burk plots
T4 sequence (P19224 27-532): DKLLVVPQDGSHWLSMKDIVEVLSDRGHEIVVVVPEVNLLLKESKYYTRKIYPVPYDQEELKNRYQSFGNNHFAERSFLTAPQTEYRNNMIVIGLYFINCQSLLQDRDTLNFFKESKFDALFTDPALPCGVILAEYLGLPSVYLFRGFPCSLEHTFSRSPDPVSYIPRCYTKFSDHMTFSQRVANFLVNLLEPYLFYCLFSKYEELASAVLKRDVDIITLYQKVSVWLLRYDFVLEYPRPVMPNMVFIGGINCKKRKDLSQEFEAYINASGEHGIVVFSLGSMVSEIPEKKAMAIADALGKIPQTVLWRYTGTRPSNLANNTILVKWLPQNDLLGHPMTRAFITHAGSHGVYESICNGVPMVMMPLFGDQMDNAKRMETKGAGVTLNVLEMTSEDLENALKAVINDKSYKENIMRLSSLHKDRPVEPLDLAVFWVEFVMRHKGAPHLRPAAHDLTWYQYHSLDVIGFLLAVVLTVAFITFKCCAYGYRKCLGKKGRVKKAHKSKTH

IC50 [1]: 7470 nM
Ki ([1]; Inhibitory potential class based on Ki, UGT1A1): 1000 to 10000 nM
Inhibition type ([1]; UGT1A1, Dixon and Lineweaver-Burk plots): non-competitive inhibition
IC50 [2]: 2810 nM
Ki [2]: 510 nM
Inhibition type ([2]; UGT1A9, Dixon and Lineweaver-Burk plots): competitive inhibition
IC50 [3]: 10600 nM
Ki ([3]; Inhibitory potential class based on Ki): 1000 to 10000 nM
Ki ([3]; Ki, second plot of Lineweaver-Burk slopes): 1600 nM
Inhibition type [4]: non-competitive inhibition
SMILES: O=c1c(O)c(-c2ccc(O)c(O)c2)oc2cc(O)cc(O)c12 [Quercetin, 3,3',4',5,7-pentahydroxyflavone]
